{"data": "Measured values from different studies", "read-out": "cell growth or viability", "note": "Each line is one published result; the experiments were not run side by side."}
{"SMILES": "C=CC(=O)Nc1cc(Nc2nccc(-c3cn(C)c4ccccc34)n2)c(OC)cc1N(C)CCN(C)C", "cell line": "BaF3", "time": "72 h", "quantity": "GI50", "result": "2.76 µM"}
{"SMILES": "C1COCCN1.COc1ccc(/C=C\\c2cc(I)c(OC)c(I)c2)cc1OP(=O)(O)O", "cell line": "SF-268", "technique": "SRB", "time": "48 h", "quantity": "GI50", "result": "0.054 µg/mL"}
{"SMILES": "COc1cc(C(=O)c2cc3cc(N)cc(OC)c3s2)cc(OC)c1OC", "cell line": "human Lymphocyte", "technique": "MTT", "time": "72 h", "quantity": "IC50", "result": "> 20 µM"}
{"SMILES": "COC1=C2C[C@@H](C)C[C@H](OC)[C@H](O)[C@@H](C)/C=C(\\C)[C@H](OC(N)=O)[C@@H](OC)/C=C\\C=C(/C)C(=O)NC(=C(c3ccccc3)C1=O)C2=O", "cell line": "ARPE-19", "technique": "MTT", "quantity": "IC50", "result": "8.3 µM"}
{"SMILES": "COc1c2c(cc3c1OCO3)[C@]13C=C[C@H](OC)C[C@@H]1[N@](C2)C[C@H]3OC(=O)c1ccco1", "cell line": "PANC-1", "technique": "WST-1", "quantity": "IC50", "result": "> 10 µM"}
{"SMILES": "COC1=C2C[C@@H](C)C[C@H](OC)[C@H](O)[C@@H](C)/C=C(\\C)[C@H](OC(N)=O)[C@@H](OC)/C=C\\C=C(/C)C(=O)NC(=C(C)C1=O)C2=O", "cell line": "ARPE-19", "technique": "MTT", "quantity": "IC50", "result": "> 20 µM"}
{"SMILES": "COc1c2c(cc3c1OCO3)[C@]13C=C[C@H](OC)C[C@@H]1[N@](C2)C[C@H]3OC(=O)c1ccoc1", "cell line": "PANC-1", "technique": "WST-1", "quantity": "IC50", "result": "> 10 µM"}
{"SMILES": "CCCc1cc(=O)n2nc(NCc3c(F)cc(Cl)cc3F)c(C#N)c2[nH]1", "cell line": "CAL-51", "technique": "ATP luminescence", "time": "72 h", "quantity": "IC50", "result": "> 50 µM"}
